Results taken from ChEMBL document CHEMBL1124994, “New and versatile approaches to the synthesis of CPP-related competitive NMDA antagonists. Preliminary structure-activity relationships and pharmacological evaluation” (J Med Chem, 1990).

Experiments:
[1] = molecular target: Glutamate NMDA receptor; test: Inhibition of N-methyl-D-aspartate glutamate receptor by using [3H]CPP as a radioligand from the rat cortical membranes.; type: cell membranes, Membrane
[2] = molecular target: T1, Glutamate NMDA receptor (Rattus norvegicus) (UniProt P35439+Q00959+Q00960+Q00961+Q62645+Q8VHN2+Q9R1M7); test: Binding affinity for glutamate-stimulated TCP binding site of N-methyl-D-aspartate glutamate receptor from rat brain by using [3H]TCP as radioligand; Antagonist; details: filed as antagonist
Outline: (§1)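 Rat whole brain minus cerebellum and brain stem; crude synaptic membranes stored at -70 °C, then treated with 0.01% Triton X-100 in 50 mM Tris-HCl pH 7.6 for 30 min at 37 °C and washed three times. Incubation with 15 mg wet tissue and 1 nM [3H]TCP in 5 mM Tris-HCl pH 8.0, 1 h, 25 °C. Filtration through PEI-treated glass-fiber filters, scintillation counting. Nonspecific binding defined with 100 µM (+)-SKF 10047.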

[3] = molecular target: T1, Glutamate NMDA receptor (Rattus norvegicus); test: Binding affinity for glutamate-stimulated TCP binding site of N-methyl-D-aspartate glutamate receptor from rat brain by using [3H]-TCP as radioligand; ant = antagonist; details: filed as antagonist
Outline: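 Crude synaptic membranes from rat whole brain minus cerebellum and brainstem, stored at -70 °C, treated with 0.01% Triton X-100 in 50 mM Tris-HCl pH 7.6 at 37 °C for 30 min, then washed. Incubated with 15 mg tissue and 1 nM [3H]TCP in 5 mM Tris-HCl pH 8.0 for 1 h at 25 °C. Filtered on PEI-treated filters, counted by scintillation. Nonspecific binding: 100 µM (+)-SKF 10047.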

[4] = molecular target: Glutamate NMDA receptor; test: Compound was tested for inhibition of N-methyl-D-aspartate glutamate receptor by using [3H]CPP as a radioligand from the rat cortical membranes; type: cell membranes, Membrane
[5] = molecular target: T1, Glutamate NMDA receptor (Rattus norvegicus); test: Binding affinity for glutamate-stimulated TCP binding site of N-methyl-D-aspartate glutamate receptor from rat brain by using [3H]TCP as radioligand;Antagonist; details: filed as antagonist; outline: as §1
[6] = molecular target: Glutamate NMDA receptor; test: Binding affinity was determined by the ability to displace [3H]-CPP from N-methyl-D-aspartate glutamate receptor of rat brain
Outline: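 Radioligand displacement of [3H]CPP from rat cortical crude synaptic membranes.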

[7] = molecular target: T1, Glutamate NMDA receptor (Rattus norvegicus); details: filed as agonist
[8] = molecular target: T1, Glutamate NMDA receptor (Rattus norvegicus); test: Binding affinity for glutamate-stimulated TCP binding site of N-methyl-D-aspartate glutamate receptor from rat brain by using [3H]TCP as radioligand; Agonist; details: filed as agonist
Outline: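 Rat whole brain minus cerebellum and brainstem, crude synaptic membranes stored at -70 °C; thawed, treated with 0.01% Triton X-100 in 50 mM Tris-HCl pH 7.6 at 37 °C for 30 min, washed ≥3 times. Test agents incubated with 15 mg tissue (wet weight) and [3H]TCP 1 nM in 5 mM Tris-HCl pH 8.0, 1 h, 25 °C. Filtration, scintillation counting; nonspecific binding with 100 μM (+)-SKF 10047.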

[9] = molecular target: Glutamate NMDA receptor; test: Compound was tested for inhibition of [3H]CPP binding from N-methyl-D-aspartate glutamate receptor in the rat cortical membranes.; type: cell membranes, Membrane

In the case of `O=C(O)CN1CCNC(C(=O)O)C1` (stereo not given), the IC50 [1] is reported as 16 µM and the GSTCP activity [2] is reported as “Antagonist”.
With `NC(CCCCCP(=O)(O)O)C(=O)O` (stereo not given) [AP-7] the IC50 [1] was 0.76 µM and the GSTCP activity [3] was “Antagonist”.
In the case of `O=C(O)C1CN(CP(=O)(O)O)CCN1` (stereo not given), the IC50 [4] is reported as 0.32 µM and the GSTCP activity [2] is reported as “Antagonist”.
With `O=C(O)CCCN1CCNC(C(=O)O)C1` (stereo not given) the IC50 [1] was 0.85 µM and the GSTCP activity [5] was “Antagonist”.
`O=C(O)C1CN(c2cccc(P(=O)(O)O)c2)CCN1` (stereo not given) showed an IC50 [1] of 83 µM.
In the case of `NC(CCCP(=O)(O)O)C(=O)O` (stereo not given), the GSTCP activity [3] is reported as “Antagonist” and the IC50 [6] is reported as 0.29 µM.
For `N[C@@H](CCC(=O)O)C(=O)O`, the GSTCP activity [7] was “Agonist”.
`O=C(O)c1ccccc1C(=O)N1CCNC(C(=O)O)C1` (stereo not given) was tested, and the IC50 [1] was greater than 100 µM.
In the case of `O=C(O)C1CN(CCP(=O)(O)O)CCN1` (stereo not given), the IC50 [1] is reported as 9.8 µM and the GSTCP activity [2] is reported as “Antagonist”.
Compound `O=C(O)C1CN(Cc2cccc(CP(=O)(O)O)c2)CCN1` (stereo not given) has an IC50 [1] greater than 100 µM.
`O=C(O)C1CN(CCCP(=O)(O)O)CCN1` (stereo not given) was tested, and the IC50 [1] was 0.079 µM and the GSTCP activity [8] was “Agonist”.
In the case of `O=C(O)C1CN(CCCP(=O)(O)O)CCN1CCC(c1ccccc1)c1ccccc1` (stereo not given), the IC50 [4] is reported as greater than 100 µM.
For `CP(=O)(O)CCCN1CCNC(C(=O)O)C1` (stereo not given), the IC50 [1] was 0.78 µM and the GSTCP activity [3] was “Antagonist”.
For `O=C(O)C1CN(CCCP(=O)(O)O)CCN1CCCCc1ccccc1` (stereo not given), the IC50 [1] was greater than 100 µM.
For `CN[C@H](CC(=O)O)C(=O)O` [N-METHYL-D-ASPARTIC ACID (NMDA)], the GSTCP activity [7] was “Agonist” and the IC50 [9] was 4.55 µM.
`O=C(O)C1CN(CCCP(=O)(O)O)CCN1CCC=C(c1ccccc1)c1ccccc1` (stereo not given) gave an IC50 [1] greater than 100 µM.
`O=C(O)[C@@H]1C[C@H](CP(=O)(O)O)CCN1` [SELFOTEL] was tested, and the IC50 [1] was 0.065 µM and the GSTCP activity [2] was “Antagonist”.
Work on `CN1CCN(CCCP(=O)(O)O)CC1C(=O)O` (stereo not given) yielded an IC50 [1] of 47.7 µM.
With `O=C(O)C1CN(CCCCP(=O)(O)O)CCN1` (stereo not given) the IC50 [1] was 48 µM and the GSTCP activity [2] was “Antagonist”.
`O=C(O)C1CN(C(c2ccccc2)P(=O)(O)O)CCN1` (stereo not given) was tested, and the IC50 [9] was 13.3 µM, the IC50 [1] was 5.8 µM and the GSTCP activity [2] was “Antagonist”.
With `O=C(O)C1CN(CCCP(=O)(O)O)CCN1CCCCC(c1ccccc1)c1ccccc1` (stereo not given) the IC50 [1] was greater than 100 µM.
With `O=C(O)C1CN(c2ccccc2P(=O)(O)O)CCN1` (stereo not given) the IC50 [4] was greater than 100 µM.
